Reference: ChEMBL document CHEMBL3046066, “Synthesis of new fluorinated Tebufenpyrad analogs with acaricidal activity through regioselective pyrazole formation” (2008)
Active and inactive are the calls of the source. The rule behind the calls is not given here.

Columns and labels:
Tetranychus urticae [1] = assay: Acaricidal activity against Tetranychus urticae (two-spotted spider mite) assessed as fertility inhibition at 5 g/L measured after 4 days; type: functional; details: 96 h
How it was run: (§1)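 Each compound was applied as a solution, with active-principle concentration in the assay of 5 g/L (preliminary screen) or 0.16 g/L. Adulticide effect (% adult mortality) and fertility inhibition (%) were scored 24 h, 4 days and 6 days after application.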

Tetranychus urticae [2] = assay: Acaricidal activity against Tetranychus urticae (two-spotted spider mite) assessed as fertility inhibition at 5 g/L measured after 6 days; type: functional; details: 144 h; how it was run: as §1
Tetranychus urticae [3] = assay: Acaricidal activity against Tetranychus urticae (two-spotted spider mite) assessed as fertility inhibition at 5 g/L measured after 24 hr; type: functional; how it was run: as §1
Tetranychus urticae [4] = assay: Acaricidal activity against Tetranychus urticae (two-spotted spider mite) assessed as mortality at 5 g/L measured after 4 days; type: functional; details: 96 h; how it was run: as §1
Tetranychus urticae [5] = assay: Acaricidal activity against Tetranychus urticae (two-spotted spider mite) assessed as mortality at 5 g/L measured after 6 days; type: functional; details: 144 h; how it was run: as §1
Tetranychus urticae [6] = assay: Acaricidal activity against Tetranychus urticae (two-spotted spider mite) assessed as mortality at 5 g/L measured after 24 hr; type: functional; how it was run: as §1
Tetranychus urticae [7] = assay: Acaricidal activity against Tetranychus urticae (two-spotted spider mite) assessed as fertility inhibition at 0.16 g/L measured after 6 days; type: functional; details: 144 h; how it was run: as §1
Tetranychus urticae [8] = assay: Acaricidal activity against Tetranychus urticae (two-spotted spider mite) assessed as fertility inhibition at 0.16 g/L measured after 4 days; type: functional; details: 96 h; how it was run: as §1
Tetranychus urticae [9] = assay: Acaricidal activity against Tetranychus urticae (two-spotted spider mite) assessed as fertility inhibition at 0.16 g/L measured after 24 hr; type: functional; how it was run: as §1
Tetranychus urticae [10] = assay: Acaricidal activity against Tetranychus urticae (two-spotted spider mite) assessed as mortality at 0.16 g/L measured after 6 days; type: functional; details: 144 h; how it was run: as §1
Tetranychus urticae [11] = assay: Acaricidal activity against Tetranychus urticae (two-spotted spider mite) assessed as mortality at 0.16 g/L measured after 4 days; type: functional; details: 96 h; how it was run: as §1
Tetranychus urticae [12] = assay: Acaricidal activity against Tetranychus urticae (two-spotted spider mite) assessed as mortality at 0.16 g/L measured after 24 hr; type: functional; how it was run: as §1
Tetranychus urticae [13] = assay: Acaricidal activity against Tetranychus urticae (two-spotted spider mite) assessed as mortality at 1.5 g/L measured first 4 days; type: functional, organism-based
How it was run: (§2)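 Solutions at 1.50, 0.67 and 0.16 g/L were applied for a lower-concentration follow-up to the 5 g/L screen. Adult mortality (%) was scored over time after application, including within the first 24 h.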

Tetranychus urticae [14] = assay: Acaricidal activity against Tetranychus urticae (two-spotted spider mite) assessed as mortality at 0.67 g/L measured within 24 hr; type: functional; how it was run: as §2
Tetranychus urticae [15] = assay: Acaricidal activity against Tetranychus urticae (two-spotted spider mite) assessed as mortality at 1.5 g/L measured within 24 hr; type: functional; how it was run: as §2

Structure (SMILES) | inhibition at 5000 µg/mL (Tetranychus urticae [1]) [%] | inhibition at 5000 µg/mL (Tetranychus urticae [2]) [%] | inhibition at 5000 µg/mL (Tetranychus urticae [3]) [%] | mortality at 5000 µg/mL (Tetranychus urticae [4]) [%] | mortality at 5000 µg/mL (Tetranychus urticae [5]) [%] | mortality at 5000 µg/mL (Tetranychus urticae [6]) [%] | inhibition at 160 µg/mL (Tetranychus urticae [7]) [%] | inhibition at 160 µg/mL (Tetranychus urticae [8]) [%] | inhibition at 160 µg/mL (Tetranychus urticae [9]) [%] | mortality at 160 µg/mL (Tetranychus urticae [10]) [%] | mortality at 160 µg/mL (Tetranychus urticae [11]) [%] | mortality at 160 µg/mL (Tetranychus urticae [12]) [%] | Activity (Tetranychus urticae [13]) | mortality at 670 µg/mL (Tetranychus urticae [14]) [%] | mortality at 1500 µg/mL (Tetranychus urticae [15]) [%]
Cn1nc(C(F)C(F)(F)F)c(Cl)c1C(=O)NCc1ccc(C(C)(C)C)cc1 (stereo not given) | 60 | 65 | 53 | 10 | 60 | 10 | – | – | – | – | – | – | – | – | –
CC(F)c1cc(C(=O)NCc2ccc(C(C)(C)C)cc2)n(C)n1 (stereo not given) | 96 | 100 | 100 | 70 | 80 | 70 | 94 | 91 | 68 | 10 | 10 | 16 | – | – | –
Cn1nc(CCF)c(Cl)c1C(=O)NCc1ccc(C(C)(C)C)cc1 | 100 | 100 | 100 | 100 | 100 | 100 | 100 | 100 | 100 | 100 | 100 | 96 | Active | 96 | 100
Cn1nc(CC(F)F)c(Cl)c1C(=O)NCc1ccc(C(C)(C)C)cc1 | 100 | 100 | 100 | 100 | 100 | 100 | 100 | 100 | 100 | 75 | 71 | 80 | Active | – | 100
CCc1nn(C)c(C(=O)NCc2ccc(C(C)(C)C)cc2)c1Cl [TEBUFENPYRAD] | 100 | 100 | 100 | 100 | 100 | 100 | 100 | 100 | 84 | 100 | 100 | 92 | – | – | –
Cn1nc(CC(F)F)cc1C(=O)NCc1ccc(C(C)(C)C)cc1 | 100 | 100 | 100 | 100 | 100 | 100 | 98 | 100 | 96 | 10 | 14 | 59 | – | – | –
CC(F)c1nn(C)c(C(=O)NCc2ccc(C(C)(C)C)cc2)c1Cl (stereo not given) | 100 | 100 | 100 | 75 | 100 | 70 | 96 | 95 | 95 | 66 | 44 | 48 | Active | – | –
Cn1nc(CC(F)(F)F)c(Cl)c1C(=O)NCc1ccc(C(C)(C)C)cc1 | 98 | 98 | 97 | 30 | 70 | 25 | – | – | – | – | – | – | – | – | –
